Source: ChEMBL document CHEMBL2021843, “Small peptide inhibitors of acetyl-peptide hydrolase having an uncommon mechanism of inhibition and a stable bent conformation” (J Med Chem, 2012)
Activity calls are given as the source filed them. The calls are words filed in the database; no cut-off is given here.

Tests used:
HeLa [1] = test: Cytotoxicity against human HeLa cells assessed as LDH production after 24 hrs by spectrophotometry; assay type: functional, cell-based
Outline: (§1)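 LDH release into culture medium after 24 h exposure of HeLa or A375 cells to peptide (50, 100, 150 μM). Medium from untreated cultures served as control, and medium from cells exposed to 1% Triton X-100 served as the 100% release positive control. Data are means ± SD.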

HeLa [2] = test: Proapoptotic activity in human HeLa cells assessed as caspase 3-mediated hydrolysis of Ac-DEVD-AMC at 30 uM after 24 hrs by fluorimetry relative to untreated control; assay type: functional
Outline: (§2)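 Caspase 3 activity was measured fluorimetrically with a kit after 24 h exposure of HeLa or A375 cells to compound. It was expressed as fold increase over untreated culture. Data come from triplicate analyses in three experiments, given as means ± SD.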

HeLa [3] = test: Proapoptotic activity in human HeLa cells assessed as caspase 3-mediated hydrolysis of Ac-DEVD-AMC at 50 uM after 24 hrs by fluorimetry relative to untreated control; assay type: functional; outline: as §2
HeLa [4] = test: Cytotoxicity against human HeLa cells assessed as LDH production at 100 uM after 24 hrs by spectrophotometry; assay type: functional; outline: as §1
[5] = molecular target: T1, Acylamino-acid-releasing enzyme (Sus scrofa, UniProt P19205); test: (§3) Inhibition of pig APEH using acetyl-Ala-pNA as substrate incubated for 2 mins prior to substrate addition by spectrophotometry
T1 sequence (P19205 whole entry): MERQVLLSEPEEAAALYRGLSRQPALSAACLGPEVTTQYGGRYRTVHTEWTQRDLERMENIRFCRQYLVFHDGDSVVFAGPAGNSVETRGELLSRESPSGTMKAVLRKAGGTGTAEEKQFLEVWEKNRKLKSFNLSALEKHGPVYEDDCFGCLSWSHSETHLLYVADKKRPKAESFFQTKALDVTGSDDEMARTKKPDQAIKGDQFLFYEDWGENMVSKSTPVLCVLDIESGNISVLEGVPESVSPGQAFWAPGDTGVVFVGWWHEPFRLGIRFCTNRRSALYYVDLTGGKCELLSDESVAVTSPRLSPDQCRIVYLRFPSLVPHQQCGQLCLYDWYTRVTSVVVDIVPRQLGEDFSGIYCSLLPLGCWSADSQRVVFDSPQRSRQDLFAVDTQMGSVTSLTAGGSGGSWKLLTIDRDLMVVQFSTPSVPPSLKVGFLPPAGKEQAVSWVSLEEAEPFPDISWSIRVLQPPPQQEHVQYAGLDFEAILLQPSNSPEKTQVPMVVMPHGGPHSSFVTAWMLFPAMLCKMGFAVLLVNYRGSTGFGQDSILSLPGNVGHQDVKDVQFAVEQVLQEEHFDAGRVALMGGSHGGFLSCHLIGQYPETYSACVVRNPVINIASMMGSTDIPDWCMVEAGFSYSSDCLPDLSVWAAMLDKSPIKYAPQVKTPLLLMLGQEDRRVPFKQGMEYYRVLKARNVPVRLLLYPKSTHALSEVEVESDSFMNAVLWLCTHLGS

[6] = Inhibition of chymotrypsin incubated for 30 mins prior to substrate addition by spectrophotometry
Outline: (§4)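 Panel of proteases tested up to a maximal 1000 μM inhibitor, each at its own pH: carboxypeptidase Y pH 7.0; chymotrypsin, elastase and trypsin pH 8.0; subtilisin and proteinase K pH 7.5. IC50 and maximal % inhibition were recorded.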

[7] = Inhibition of elastase incubated for 30 mins prior to substrate addition by spectrophotometry; outline: as §4
[8] = Inhibition of trypsin incubated for 30 mins prior to substrate addition by spectrophotometry; outline: as §4
[9] = Inhibition of carboxypeptidase Y incubated for 30 mins prior to substrate addition by spectrophotometry; outline: as §4
[10] = Inhibition of subtilisin incubated for 30 mins prior to substrate addition by spectrophotometry; outline: as §4
[11] = Inhibition of proteinase K incubated for 30 mins prior to substrate addition by spectrophotometry; outline: as §4
[12] = Inhibition of chymotrypsin at 1 mM incubated for 30 mins prior to substrate addition by spectrophotometry; outline: as §4
[13] = Inhibition of elastase at 1 mM incubated for 30 mins prior to substrate addition by spectrophotometry; outline: as §4
[14] = Inhibition of trypsin at 1 mM incubated for 30 mins prior to substrate addition by spectrophotometry; outline: as §4
[15] = Inhibition of carboxypeptidase Y at 1 mM incubated for 30 mins prior to substrate addition by spectrophotometry; outline: as §4
[16] = Inhibition of subtilisin at 1 mM incubated for 30 mins prior to substrate addition by spectrophotometry; outline: as §4
[17] = Inhibition of proteinase K at 1 mM incubated for 30 mins prior to substrate addition by spectrophotometry; outline: as §4
[18] = molecular target: T2, Acylamino-acid-releasing enzyme (Homo sapiens) (UniProt P13798); test: Inhibition of APEH in human HeLa cells after 24 hrs; assay type: cell-based
T2 sequence (whole entry): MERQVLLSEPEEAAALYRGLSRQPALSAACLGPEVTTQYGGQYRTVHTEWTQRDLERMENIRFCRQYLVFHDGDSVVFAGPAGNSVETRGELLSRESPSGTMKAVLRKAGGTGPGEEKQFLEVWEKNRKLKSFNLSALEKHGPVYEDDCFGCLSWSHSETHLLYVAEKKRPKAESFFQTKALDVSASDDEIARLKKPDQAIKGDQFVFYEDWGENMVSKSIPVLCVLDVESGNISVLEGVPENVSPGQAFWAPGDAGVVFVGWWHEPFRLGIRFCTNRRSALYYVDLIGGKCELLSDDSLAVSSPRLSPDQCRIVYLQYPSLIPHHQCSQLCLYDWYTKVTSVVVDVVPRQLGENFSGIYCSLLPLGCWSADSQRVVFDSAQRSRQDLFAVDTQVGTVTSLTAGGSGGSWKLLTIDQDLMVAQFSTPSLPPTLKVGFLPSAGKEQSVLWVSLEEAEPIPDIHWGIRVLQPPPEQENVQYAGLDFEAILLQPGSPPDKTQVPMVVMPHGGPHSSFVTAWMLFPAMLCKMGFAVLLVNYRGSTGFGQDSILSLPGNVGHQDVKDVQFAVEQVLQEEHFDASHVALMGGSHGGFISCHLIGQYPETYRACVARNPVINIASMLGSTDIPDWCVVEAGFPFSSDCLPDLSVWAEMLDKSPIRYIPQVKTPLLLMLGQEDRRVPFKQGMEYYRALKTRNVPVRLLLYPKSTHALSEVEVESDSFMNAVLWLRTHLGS
Outline: (§5)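 Melanoma A375 and cervical HeLa cells were exposed for 24 h to peptide at 50, 100 or 150 μM. Data are means ± SD.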

[19] = molecular target: T2, Acylamino-acid-releasing enzyme (Homo sapiens); test: Inhibition of APEH in human A375 cells after 24 hrs; assay type: cell-based; conditions: A-375; outline: as §5
[20] = molecular target: T2, Acylamino-acid-releasing enzyme (Homo sapiens); test: Inhibition of APEH in human HeLa cells at 150 uM after 24 hrs; assay type: cell-based; outline: as §5
[21] = molecular target: T2, Acylamino-acid-releasing enzyme (Homo sapiens); test: Inhibition of APEH in human A375 cells at 150 uM after 24 hrs; assay type: cell-based; conditions: A-375; outline: as §5
HeLa [22] = test: Proapoptotic activity in human HeLa cells assessed as caspase 3-mediated hydrolysis of Ac-DEVD-AMC at 100 uM after 24 hrs by fluorimetry; assay type: functional, cell-based; outline: as §2
HeLa [23] = test: Proapoptotic activity in human HeLa cells assessed as caspase 3-mediated hydrolysis of Ac-DEVD-AMC at 150 uM after 24 hrs by fluorimetry; assay type: functional, cell-based; outline: as §2
A-375 [24] = test: Proapoptotic activity in human A375 cells assessed as caspase 3-mediated hydrolysis of Ac-DEVD-AMC at 100 uM after 24 hrs by fluorimetry; assay type: functional, cell-based; outline: as §2
HeLa [25] = test: Cytotoxicity against human HeLa cells assessed as LDH production at 50 to 150 uM after 24 hrs by spectrophotometry; assay type: functional, cell-based; outline: as §1
A-375 [26] = test: Cytotoxicity against human A375 cells assessed as LDH production at 50 to 150 uM after 24 hrs by spectrophotometry; assay type: functional, cell-based; outline: as §1
A-375 [27] = test: Proapoptotic activity in human A375 cells assessed as caspase 3-mediated hydrolysis of Ac-DEVD-AMC at 150 uM after 24 hrs by fluorimetry; assay type: functional, cell-based; outline: as §2
[28] = molecular target: T3, Acylamino-acid-releasing enzyme (Sus scrofa) (UniProt P19205); conditions: 150 uM
T3 sequence (whole entry): T1 sequence (P19205 whole entry)

[29] = molecular target: T3, Acylamino-acid-releasing enzyme (Sus scrofa); conditions: 1 mM
[30] = molecular target: T3, Acylamino-acid-releasing enzyme (Sus scrofa); conditions: 50 to 100 uM
[31] = molecular target: T3, Acylamino-acid-releasing enzyme (Sus scrofa); conditions: 50 uM
[32] = molecular target: T3, Acylamino-acid-releasing enzyme (Sus scrofa); test: as §3

CSCC[C@@H](NC(=O)[C@@H](CC(C)C)NC(=O)C(F)(F)F)C(=O)N1CCC[C@@H]1C(=O)N[C@H](CC(=O)O)C(N)=O
Activity (HeLa [1]): inactive

CC[C@@H](C)[C@@H](O)[C@H](C)C(=O)[C@H](C)/C=C(\C)C[C@H](C)[C@@H]1OC(=O)[C@H]1CC [EBELACTONE B]
fold change (FC) (HeLa [2]): 5
fold change (FC) (HeLa [3]): 5
Activity (HeLa [4]): 28%
Activity (HeLa [1]): Dose-dependent effect

CSCC[C@@H](NC(=O)[C@@H](CC(C)C)NC(=O)C(F)(F)F)C(=O)N1CCC[C@@H]1C(=O)N[C@H](Cc1cnc[nH]1)C(N)=O
IC50 [5]: 98 µM
Ki [5]: 24 µM
IC50 [6]: > 1000 µM
IC50 [7]: > 1000 µM
IC50 [8]: > 1000 µM
IC50 [9]: 210 µM
IC50 [10]: > 1000 µM
IC50 [11]: > 1000 µM
Imax [12]: < 1%
Imax [13]: < 1%
Imax [14]: < 1%
Imax [15]: 30%
Imax [16]: < 1%
Imax [17]: < 1%
Activity (HeLa [1]): inactive
inhibition [18]: Dose-dependent effect
inhibition [19]: Dose-dependent effect
Imax [20]: 80%
Imax [21]: 50%
Activity (HeLa [22]): Active
Activity (HeLa [23]): Active
Activity (A-375 [24]): Active
Activity (HeLa [25]): inactive
Activity (A-375 [26]): inactive
Activity (A-375 [27]): Active
Imax [28]: 72%
Imax [29]: 72%
inhibition [30]: Active
inhibition [31]: > 25%

CSCC[C@@H](NC(=O)[C@H](N)CC(C)C)C(=O)N1CCC[C@@H]1C(=O)N[C@H](Cc1cnc[nH]1)C(N)=O
inhibition [32]: inactive

CSCC[C@@H](NC(=O)[C@@H](CC(C)C)NC(C)=O)C(=O)N1CCC[C@@H]1C(=O)N[C@H](Cc1cnc[nH]1)C(N)=O
inhibition [32]: inactive
